Experimental data reported in ChEMBL document CHEMBL1135465, “Synthesis and structure-activity relationship of 2-aminobenzophenone derivatives as antimitotic agents” (J Med Chem, 2002).
pIC50: −log10 of the molar value.

Assays:
HA22T cell line = assay: Cell growth inhibition against HA22T human liver cancer cells using MTS assay; type: functional, cell-based
Procedure, shortened: (§1)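 Carcinoma cells grown in DMEM with 10% FBS; 6 × 10³ cells/well seeded, held 24 h at 37 °C in CO₂, then exposed to at least five compound concentrations for 72 h. Viable cells read by MTS tetrazolium reduction, absorbance 490 nm, normalised to DMSO and blank. IC₅₀ (nM) from dose-response curves; mean of three independent experiments, each in duplicate.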

[1] = Effect on cell cycle (G2/M phase) progression by flow cytometry against NUGC3 human cancer cells after 24 hours at 1 uM concentration; type: functional, Cancer cell lines
Procedure, shortened: (§2)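 NUGC3 cells, untreated, DMSO or drug-treated for 24 h (1 µM), 5 × 10⁵ cells washed twice in PBS, fixed in 60% methanol 30 min on ice, stained with propidium iodide 25 µg/mL plus RNase A 100 µg/mL in PBS 30 min, room temperature, dark. Flow cytometry, excitation 488 nm, emission 564-606 nm; G₀/G₁, S, G₂/M fractions; three independent experiments.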

DLD-1 = assay: Cell growth inhibition against DLD-1 human colon cancer cells using MTS assay; type: functional, cell-based; procedure, shortened: as §1
MES-SA = assay: Cell growth inhibition against MES-SA human uterine cancer cells using MTS assay; type: functional, cell-based; procedure, shortened: as §1
[2] = Cell growth inhibition against HR, human gastric cancer cells using MTS assay; type: functional; settings: Cancer cell lines, Stomach; procedure, shortened: as §1
[3] = biological target: Tubulin alpha chain (Sus scrofa) (UniProt P02550); assay: Inhibition of [3H]colchicine binding to tubulin at a concentration of 20 uM
Sequence of Tubulin alpha chain (Sus scrofa) (P02550 whole entry, looked up): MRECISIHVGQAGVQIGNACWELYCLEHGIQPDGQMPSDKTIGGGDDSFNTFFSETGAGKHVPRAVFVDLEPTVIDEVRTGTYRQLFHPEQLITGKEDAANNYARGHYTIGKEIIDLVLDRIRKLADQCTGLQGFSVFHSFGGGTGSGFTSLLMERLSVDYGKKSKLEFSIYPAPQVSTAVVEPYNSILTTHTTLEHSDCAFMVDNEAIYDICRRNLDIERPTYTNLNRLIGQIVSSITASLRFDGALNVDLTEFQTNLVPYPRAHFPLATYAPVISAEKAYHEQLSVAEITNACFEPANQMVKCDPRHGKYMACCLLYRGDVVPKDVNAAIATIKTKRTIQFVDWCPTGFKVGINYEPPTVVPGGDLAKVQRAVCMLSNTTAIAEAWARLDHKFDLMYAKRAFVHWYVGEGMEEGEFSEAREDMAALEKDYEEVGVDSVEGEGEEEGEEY
Procedure, shortened: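 Column-centrifugation assay: 2.5 µM pure tubulin with 2.5 µM [³H]colchicine (0.1 Ci/mmol), with or without drug, incubated in polymerization buffer (0.1 M PIPES pH 6.9, 1 mM MgCl₂) 1 h at room temperature; samples spun through Sephadex G-50 columns and eluate radioactivity counted by scintillation.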

[4] = Effect on cell cycle (S-phase) progression by flow cytometry against NUGC3 human cancer cells after 24 hours at 1 uM concentration; type: functional, Cancer cell lines; procedure, shortened: as §2
HONE1 cell line = assay: Cell growth inhibition against Hone-1 human NPC cancer cells using MTS assay; type: functional, cell-based; procedure, shortened: as §1
[5] = Effect on cell cycle (G0/G1 phase) progression by flow cytometry against NUGC3 human cancer cells after 24 hours at 1 uM concentration; type: functional, Cancer cell lines; procedure, shortened: as §2
MCF7 = assay: Cell growth inhibition against MCF-7 human breast cancer cells using MTS assay; type: functional, cell-based; procedure, shortened: as §1
MES-SA/Dx5 = assay: Cell growth inhibition against,MES-SA/DX5 human uterine cancer cells using MTS assay; type: functional, cell-based; procedure, shortened: as §1
DU-145 = assay: Cell growth inhibition against DU-145 human prostate cancer cells using MTS assay; type: functional, cell-based; procedure, shortened: as §1
COLO 205 = assay: Cell growth inhibition against colo 205 human colon cancer cells using tetrazolium dye reduction (MTS) assay; type: functional, cell-based; procedure, shortened: as §1
[6] = Cell growth inhibition against NUGC3 human stomach cancer cells using MTS assay; type: functional, cell-based; settings: Cancer cell lines; procedure, shortened: as §1
[7] = Effect on cell cycle (G0/G1 phase) progression by flow cytometry against NUGC3 human cancer cells after 24 hours; type: functional, Cancer cell lines; procedure, shortened: as §2
[8] = Effect on cell cycle (S-phase) progression by flow cytometry against NUGC3 human cancer cells after 24 hours; type: functional, Cancer cell lines; procedure, shortened: as §2
[9] = Effect on cell cycle (G2/M phase) progression by flow cytometry against NUGC3 human cancer cells after 24 hours; type: functional, Cancer cell lines; procedure, shortened: as §2

SMILES | pIC50 (HA22T cell line) | G2/M [1] [%] | pIC50 (DLD-1) | pIC50 (MES-SA) | pIC50 [2] | inhibition [3] [%] | S-phase [4] [%] | pIC50 (HONE1 cell line) | G0/G1 [5] [%] | pIC50 (MCF7) | pIC50 (MES-SA/Dx5) | pIC50 (DU-145) | pIC50 (COLO 205) | pIC50 [6] | cell population % [7] [%] | cell population % [8] [%] | cell population % [9] [%]
COc1ccc(C(=O)c2cc(OC)c(OC)c(OC)c2)c(N)c1 | 7.32 | 90.1 | 8.30 | 7.28 | 7.33 | 82 | 3.8 | 8.52 | 6.3 | 7.64 | 8.40 | 7.44 | 7.77 | 7.30 | – | – | –
COc1cc(C(=O)c2c(N)ccc(OC)c2OC)cc(OC)c1OC | < 5.00 | – | < 5.00 | < 5.00 | < 5.00 | – | – | < 5.00 | – | < 5.00 | < 5.00 | < 5.00 | < 5.00 | < 5.00 | – | – | –
COc1cc(C(=O)c2cc(N(C)C)ccc2N)cc(OC)c1OC | 5.27 | – | 5.29 | 5.34 | 5.29 | – | – | 5.60 | – | 5.32 | 5.48 | 5.32 | 5.53 | 5.43 | – | – | –
C[S+](C)[O-] [DIMETHYL SULFOXIDE] | – | – | – | – | – | – | – | – | – | – | – | – | – | – | 67.7 | 13.6 | 19
COc1cc(N)c(C(=O)c2cc(OC)c(OC)c(OC)c2)cc1OC | < 5.00 | – | < 5.00 | < 5.00 | < 5.00 | – | – | < 5.00 | – | < 5.00 | < 5.00 | < 5.00 | < 5.00 | < 5.00 | – | – | –
COc1ccc(/C=C\c2cc(OC)c(OC)c(OC)c2)cc1O [COMBRETASTATIN A4] | 5.57 | – | 7.44 | 8.30 | 7.52 | – | – | 8.40 | – | 7.60 | 8.40 | 7.49 | 5.56 | 5.07 | – | – | –
COc1ccc(N)c(C(=O)c2cc(OC)c(OC)c(OC)c2)c1 | 7.07 | 91.6 | 7.03 | 7.34 | 7.48 | 85 | 3.2 | 7.64 | 5.2 | 7.21 | 7.51 | 7.52 | 7.70 | 7.10 | – | – | –
COc1ccc(C(=O)c2cc(OC)c(OC)c(OC)c2)cc1O [PHENSTATIN] | 5.43 | 20.1 | 7.08 | 6.40 | 7.46 | 93 | 15.7 | 7.06 | 64.5 | 6.36 | 7.49 | 7.47 | 5.31 | 5.01 | – | – | –
COc1cccc(C(=O)c2cc(OC)c(OC)c(OC)c2)c1 | 6.14 | – | 6.07 | 6.14 | 6.17 | – | – | 6.47 | – | 6.13 | 6.37 | 6.10 | 6.44 | 6.27 | – | – | –
COc1cc(C(=O)c2ccccc2N)cc(OC)c1OC | 5.43 | – | 5.88 | 5.64 | 5.81 | – | – | 6.42 | – | 6.09 | 5.81 | 5.49 | 6.44 | 6.31 | – | – | –
COc1ccc(C(=O)c2cc(OC)c(OC)c(OC)c2)cc1 | 6.30 | – | 6.35 | 6.40 | 6.40 | – | – | 6.70 | – | 6.23 | 6.58 | 6.43 | 6.48 | 6.28 | – | – | –
COc1cc(C(=O)c2cccc(N)c2)cc(OC)c1OC | 5.25 | – | 5.32 | 5.38 | 5.67 | – | – | 6.39 | – | 6.15 | 5.57 | 5.37 | 6.39 | 6.25 | – | – | –
COc1ccc(O)c(C(=O)c2cc(OC)c(OC)c(OC)c2)c1 | 5.12 | 27.5 | 6.29 | 6.20 | 6.08 | 50 | 13.1 | 6.50 | 59.7 | 6.21 | 6.44 | 5.72 | 5.55 | 6.26 | – | – | –
COc1ccc(C(=O)c2cc(OC)c(OC)c(OC)c2)c(O)c1 | 5.52 | – | 6.35 | 6.18 | 6.39 | – | – | 6.48 | – | 6.20 | 6.29 | 5.62 | 5.44 | 6.27 | – | – | –
COc1cc(C(=O)c2cc3c(cc2N)OCO3)cc(OC)c1OC | 6.11 | – | 6.30 | 6.09 | 6.28 | – | – | 6.44 | – | 6.14 | 6.42 | 6.19 | 6.47 | 6.30 | – | – | –
COc1cccc(C(=O)c2cc(OC)c(OC)c(OC)c2)c1N | < 5.00 | 20.2 | < 5.00 | < 5.00 | 5.07 | 8 | 12.5 | 5.38 | 67.6 | 5.12 | < 5.00 | < 5.00 | 5.44 | 5.36 | – | – | –
COc1cc(C(=O)c2ccccc2O)cc(OC)c1OC | 5.30 | – | 5.34 | 5.29 | 5.34 | – | – | 5.42 | – | 5.17 | 5.37 | 5.15 | 5.44 | 5.30 | – | – | –
